Results of several laboratories.
Lines come from different studies, so protocols differ.
Target: Ephrin type-A receptor 1 (EPHA1, Homo sapiens, UniProt P21709)
One construct used (P21709 26-976): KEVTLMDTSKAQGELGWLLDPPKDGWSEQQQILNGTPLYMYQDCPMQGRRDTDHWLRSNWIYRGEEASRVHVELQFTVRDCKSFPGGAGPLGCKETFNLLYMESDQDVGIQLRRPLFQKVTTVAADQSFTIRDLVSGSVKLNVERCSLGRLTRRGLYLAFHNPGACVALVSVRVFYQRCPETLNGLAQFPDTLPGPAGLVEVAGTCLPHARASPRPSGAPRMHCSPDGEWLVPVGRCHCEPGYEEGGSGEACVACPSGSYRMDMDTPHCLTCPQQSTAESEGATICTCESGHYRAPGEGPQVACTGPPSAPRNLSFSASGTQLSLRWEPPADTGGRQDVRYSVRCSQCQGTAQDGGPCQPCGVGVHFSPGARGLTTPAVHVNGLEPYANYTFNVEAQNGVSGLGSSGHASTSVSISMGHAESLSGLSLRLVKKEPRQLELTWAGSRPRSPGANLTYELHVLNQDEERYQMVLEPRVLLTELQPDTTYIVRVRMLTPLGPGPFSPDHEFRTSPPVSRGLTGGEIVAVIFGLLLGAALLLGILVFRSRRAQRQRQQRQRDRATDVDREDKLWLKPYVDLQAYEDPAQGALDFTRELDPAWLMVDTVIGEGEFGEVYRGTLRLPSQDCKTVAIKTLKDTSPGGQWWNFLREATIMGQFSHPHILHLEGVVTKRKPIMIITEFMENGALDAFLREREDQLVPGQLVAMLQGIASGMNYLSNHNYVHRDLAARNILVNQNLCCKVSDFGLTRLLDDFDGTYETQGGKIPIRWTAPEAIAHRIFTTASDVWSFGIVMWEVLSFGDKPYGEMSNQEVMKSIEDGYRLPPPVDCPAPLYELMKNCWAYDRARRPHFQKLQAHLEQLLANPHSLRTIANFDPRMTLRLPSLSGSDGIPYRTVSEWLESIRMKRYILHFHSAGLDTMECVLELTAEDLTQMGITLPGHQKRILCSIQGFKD

With `CC(C)(C)c1cc(C=C(C#N)C#N)cc(Br)c1O` the remaining activity was 85.1% (enzyme activity, inhibitor; 0.5 µM).
With `Cn1cncc1[C@@](O)(COc1ccc(C#N)cc1-c1ccc(OC(F)(F)F)cc1)c1ccc(C#N)cc1` the remaining binding was 93% (cell-free assay, competition with immobilised ligand; 1 µM).
`COc1ncccc1-c1cnn2ccc(N3CCN(C(=O)OC(C)C)CC3)nc12` gave a remaining binding of 84% (binding, competition with immobilised ligand; 1 µM).
The inhibition of `Cn1cc(-c2cc(F)cc(N3CCn4c(cc5c4CCCC5)C3=O)c2CO)cc(Nc2ccc(N3CCN(C4COC4)CC3)cn2)c1=O` is reported as 19% (enzyme activity, inhibitor; 0.1 µM).
The remaining signal of `O=c1[nH]c2ccccc2n1C1CCN(Cc2ccc(-c3[nH]c4cc5ncnc5cc4nc3-c3ccccc3)cc2)CC1` is reported as 84.4% (cell-free assay; 0.5 µM).
The remaining binding of `Cc1nn(C)cc1-c1nc2c(N3CCN(Cc4ccc(Cl)cc4)CC3)c(Cl)cnc2[nH]1` is reported as 90% (binding, competition with immobilised ligand; 1 µM).
The inhibition of `COc1cc(Nc2ncc(F)c(Nc3ccc4c(n3)NC(=O)C(C)(C)O4)n2)cc(OC)c1OC` is reported as 98% (binding, competition with immobilised ligand; 10 µM).
`Cn1cc(-c2cccc(N3CCc4c(sc5c4CC(C)(C)C5)C3=O)c2CO)cc(Nc2ccncn2)c1=O` has an inhibition of 3% (enzyme activity, inhibitor; 1 µM).
`Nc1ncc(-c2nc(N3CCOCC3)nc(N3CCOCC3)n2)c(C(F)F)n1` gave a remaining binding of 68% (cell-free assay, competition with immobilised ligand; 10 µM).
